Bioassay records deposited in PubChem BioAssay by Sanford-Burnham Center for Chemical Genomics.
This is a sample that favours compounds with a hit; in the whole collection about 1.6% have one here.
FLuc inhib CS: Photinus pyralis luciferase inhibition counter-screen; P08659; ATPLite firefly luciferase biochemical luminescence, 10 min; inhibition, % at 10 µM; 200,000 tested, 1.5% active; AID 1006;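 active means inhibition above about 50% when tested at 10 µM, limit read from the data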
Target sequence (P08659 whole entry, looked up): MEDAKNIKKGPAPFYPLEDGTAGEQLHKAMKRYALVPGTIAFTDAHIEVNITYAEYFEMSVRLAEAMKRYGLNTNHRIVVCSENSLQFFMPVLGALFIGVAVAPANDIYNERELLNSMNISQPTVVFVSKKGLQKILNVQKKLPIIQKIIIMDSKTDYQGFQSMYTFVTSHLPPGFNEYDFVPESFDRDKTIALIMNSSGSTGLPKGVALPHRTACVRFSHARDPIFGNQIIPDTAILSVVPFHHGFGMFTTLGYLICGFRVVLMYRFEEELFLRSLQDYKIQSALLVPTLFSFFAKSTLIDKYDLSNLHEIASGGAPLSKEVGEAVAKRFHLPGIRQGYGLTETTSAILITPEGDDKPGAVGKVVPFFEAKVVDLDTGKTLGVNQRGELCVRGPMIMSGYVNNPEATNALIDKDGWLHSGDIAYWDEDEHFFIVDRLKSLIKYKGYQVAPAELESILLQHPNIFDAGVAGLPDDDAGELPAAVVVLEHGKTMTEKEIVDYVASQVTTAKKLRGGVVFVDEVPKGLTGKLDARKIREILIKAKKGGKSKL
FLuc stim CS: firefly luciferase counter-screen for stimulation assays; P08659; ATPlite luciferase biochemical, luminescence, 10 min; 0 = ATP-free wells, 1 = DMSO control; activation factor at 10 µM; 200,000 tested, under 10 active; AID 1027;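 active means luciferase activation factor, scaled between plate controls, of at least 2 with compound at 10 µM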
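Assay system: Luciferase/luciferin reagent mix; Medium: PBS as buffer for the ATP substrate; Dosing: test compounds dosed from 2 mM stocks in 100% DMSO; Times: 10 min, room temperature; Signal: luminescence from luciferase reaction; Read-out: luciferase activation; Controls: No-ATP low control, compound-free enzyme-plus-ATP high control.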
PPC-1+TRAIL kill: PPC-1 cancer cell killing with TRAIL present; 220,000 tested, 0.41% active; cell killing (% activity), % at 4 µM or 5 µM; PPC-1 cells + TRAIL, ATPLite viability luminescence; AID 1443;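 active means cell killing above 50% in the first pass at 4 µM, then a duplicate retest at 5 µM averaging 50% or more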;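 further: plate controls were cells with TRAIL plus DMSO for no effect and medium-only wells lacking cells for full effect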
TRAIL sens C8: sensitizes caspase-8 expressing cells to TRAIL; NB7+C8 cells + TRAIL, ATPlite viability luminescence; inhibition (viability loss, TRAIL sensitization), % at 10 µM; 360,000 tested, 1% active;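 active means compounds causing at least 50% loss of cell viability in the single-dose screen, relative to plate controls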
Active calls of the source: *.

Results for C#CCOCCOCCOCCNc1nc(N2CCN(C(=O)CCCCCCCCCCNC(=O)Cn3cc(C[C@@H](C)O)nn3)CC2)nc(N2CCN(C(=O)CCCCCCCCCCNC(=O)[C@H](CCCCN)n3cc(C[C@@H](C)CC)nn3)CC2)n1 ?
TRAIL sens C8: 86.1*

Results for COc1ccc(-c2nc3ccccn3c2NCc2ccc3c(c2)OCO3)cc1 ?
FLuc inhib CS: 42.6; FLuc stim CS: 0.6; PPC-1+TRAIL kill: 22.5; TRAIL sens C8: 21.2

What do the screens show for `Cc1csc(NC(=O)CSc2nc3[nH]c(=O)cc(O)c3s2)n1`?
TRAIL sens C8: 58.0*

Results for CN(C)c1ccc(C=c2c3cc(O)ccc3n3c2cc(-c2ccccc2)[n+]3C)cc1 ?
TRAIL sens C8: 50.5*

How did COc1ccccc1-c1cc2c(c3c1ccn3C)C1CCC2C1 (centres undefined) do in these assays?
TRAIL sens C8: -2.0

Results for CCCN1CCc2c(sc(NC(=O)C3CCN(S(=O)(=O)c4cccs4)CC3)c2C(N)=O)C1 ?
TRAIL sens C8: 11.0

Results for Cc1cccc(N2CCN(C(=O)c3cc(S(=O)(=O)N4CCOCC4)cn3C)CC2C)c1 (centres undefined) ?
TRAIL sens C8: -1.9

What do the screens show for `Fc1ccc2nc(Nc3nc4cc5c(cc4s3)OCO5)sc2c1`?
FLuc inhib CS: 4.7; FLuc stim CS: 1; PPC-1+TRAIL kill: 10.6; TRAIL sens C8: 15.1

How did O=C(Nc1ccc(N2CCN(C(=O)c3ccccc3)CC2)cc1)c1cc2ccccc2o1 do in these assays?
FLuc inhib CS: -7.8; FLuc stim CS: 1.1; PPC-1+TRAIL kill: -2.0; TRAIL sens C8: 52.2*

What do the screens show for `Cc1cc(C2=NNC(=NC3CC3)SC2)c(C)n1-c1ccccc1F`?
FLuc inhib CS: 95.5*; FLuc stim CS: 0; PPC-1+TRAIL kill: 63.9*; TRAIL sens C8: 94.5*

What do the screens show for `O=C1Nc2ccccc2Cc2ccccc21`?
TRAIL sens C8: -11.2

Results for CC1(C)CC(=O)C2=C(C1)N=C1SCCC(=O)N1C2c1cccc([N+](=O)[O-])c1 (centres undefined) ?
FLuc inhib CS: -4.8; FLuc stim CS: 1; PPC-1+TRAIL kill: -2.0; TRAIL sens C8: -1.9

Results for CCOc1ccc2nc(NC(=O)c3ccco3)sc2c1 ?
TRAIL sens C8: 60.5*

How did O=C1NC(=S)N/C1=C\c1ccc(N2CCOCC2)cc1 do in these assays?
FLuc inhib CS: 78.4*; FLuc stim CS: 0.2; PPC-1+TRAIL kill: 38.1; TRAIL sens C8: 9.2

What do the screens show for `COc1ccc(-c2cc(-c3nc4ccccn4c3NCc3ccccc3)ccc2OC)cc1`?
TRAIL sens C8: 78.5*

How did Oc1c(CN2CCCCC2)cc(COCc2ccccc2)c2cccnc12 do in these assays?
FLuc inhib CS: -1.1; FLuc stim CS: 1; PPC-1+TRAIL kill: 15.3; TRAIL sens C8: 56.3*

How did O=C(O/N=C(\c1ccccc1)c1ccncc1)c1ccccc1Cl do in these assays?
FLuc inhib CS: -2.3; FLuc stim CS: 1; PPC-1+TRAIL kill: -38.5; TRAIL sens C8: -4.3

What do the screens show for `COc1ccc(/C=N/c2nc3ccccc3n2C)cc1OC`?
FLuc inhib CS: 69.7*; FLuc stim CS: 0.3; PPC-1+TRAIL kill: 18.3; TRAIL sens C8: 3.6

Results for CN(C)c1ccc(N/C=C/C(=O)c2ccccc2)cc1 ?
FLuc inhib CS: 91.9*; FLuc stim CS: 0.1; PPC-1+TRAIL kill: 17.8; TRAIL sens C8: 66.7*

What do the screens show for `CC(C)CC(=O)NC(c1cccs1)c1ccc2cccnc2c1O` (centres undefined)?
FLuc inhib CS: -3.6; FLuc stim CS: 1; TRAIL sens C8: 36.4

Results for O=C(CC[C@H]1O[C@@H](n2ccc(=O)[nH]c2=O)[C@H](O)[C@@H]1O)N[C@H](Cc1ccccc1)C(=O)NCc1cccs1 ?
TRAIL sens C8: 10.2

What do the screens show for `Cn1c(=O)[nH]c(=O)c2c1[nH]c(=S)n2Cc1ccc(Cl)cc1`?
TRAIL sens C8: 6.7

How did Cc1ccnc(NC(=O)/C=C/c2ccccc2[N+](=O)[O-])c1 do in these assays?
FLuc inhib CS: 72.7*; FLuc stim CS: 0.3; PPC-1+TRAIL kill: 33.9

Results for O=C(Nc1ccccc1C(=O)Nc1ccccc1C(=O)O)c1ccccc1 ?
TRAIL sens C8: 18.7

Results for NC(Cc1ccc(C(F)(F)F)cc1)c1csc(NC(=O)Nc2ccccc2)n1 (centres undefined) ?
TRAIL sens C8: -17.2

What do the screens show for `O=C(Nc1ccc2nc(-c3ccco3)[nH]c2c1)c1cccs1`?
FLuc inhib CS: 76.6*; FLuc stim CS: 0.2; PPC-1+TRAIL kill: 26.4; TRAIL sens C8: 55.4*

What do the screens show for `Nn1c(-c2cccs2)nc2sc3c(c2c1=O)CCCC3`?
FLuc inhib CS: 45.3; FLuc stim CS: 0.5; PPC-1+TRAIL kill: 28.0; TRAIL sens C8: 40.8

How did Cc1cc(-c2nc3ccccc3[nH]2)ccc1N do in these assays?
FLuc inhib CS: 71.5*; FLuc stim CS: 0.3; PPC-1+TRAIL kill: 39.6; TRAIL sens C8: 43.5

How did CC1(C)C(=O)Nc2ccccc2N1C(=O)COC(=O)CNS(=O)(=O)c1ccc(Br)cc1Cl do in these assays?
TRAIL sens C8: 7.8

How did O=C(Nc1nc2ccccc2[nH]1)c1ccc(Cl)cc1 do in these assays?
TRAIL sens C8: 87.0*

How did O=C1C(=NO)CCCc2ccccc21 do in these assays?
TRAIL sens C8: -7.5

Results for N#C/C(=C\c1ccc2c(c1)OCO2)C(N)=S ?
PPC-1+TRAIL kill: 12.7; TRAIL sens C8: 0.6

What do the screens show for `O=C(Nc1cccc(S(=O)(=O)N2CCCC2)c1)c1ccccc1OC(F)F`?
TRAIL sens C8: 22.8

Results for CC(C)(C)NC(=O)NC(=O)CN1CCN(C(c2ccccc2)c2ccccc2)CC1 ?
FLuc inhib CS: -1.7; FLuc stim CS: 1; PPC-1+TRAIL kill: -7.2; TRAIL sens C8: 2.3

Results for Cc1noc(C)c1COc1ccc(C(=O)OCC(=O)Nc2c(C)n(C)n(-c3ccccc3)c2=O)cc1 ?
FLuc inhib CS: -6.0; FLuc stim CS: 1.1; PPC-1+TRAIL kill: 24.8; TRAIL sens C8: -11.1

What do the screens show for `Cc1cccc(N2CCN(C(=S)Nc3ccc4nc5n(c(=O)c4c3)CCCCC5)CC2)c1C`?
FLuc inhib CS: -1.0; FLuc stim CS: 1; PPC-1+TRAIL kill: 17.4; TRAIL sens C8: 5.3

Results for O=C(CSC(=S)N1CCCC1)c1ccccc1 ?
TRAIL sens C8: 16.5

What do the screens show for `Cc1ccc2nc(Cl)c3nnnn3c2c1`?
FLuc inhib CS: -1.4; FLuc stim CS: 1; PPC-1+TRAIL kill: 18.2; TRAIL sens C8: 61.5*

Results for Cc1nn(C(=O)c2ccc3c(c2)OCO3)c(N)c1-c1ccccc1 ?
FLuc inhib CS: 80.4*; FLuc stim CS: 0.2; PPC-1+TRAIL kill: 6.5; TRAIL sens C8: 4.4

How did Cc1ccc(NC(=S)c2ccc(N(C)C)cc2)cc1 do in these assays?
FLuc inhib CS: 57.6*; FLuc stim CS: 0.4; PPC-1+TRAIL kill: 8.8; TRAIL sens C8: 38.6

How did CN(c1ccc(F)cc1)S(=O)(=O)c1ccc2[nH]cc(C(=O)O)c(=O)c2c1 do in these assays?
FLuc inhib CS: -3.9; FLuc stim CS: 1; PPC-1+TRAIL kill: 61.9*; TRAIL sens C8: -19.6

What do the screens show for `Cc1ccc2nc(N3CCN(c4cccc(C)c4C)CC3)c3nnnn3c2c1`?
FLuc inhib CS: -6.6; FLuc stim CS: 1.1; PPC-1+TRAIL kill: 3.6; TRAIL sens C8: 2.6

Results for CCOC(=O)C1CCN(C(=O)C2c3ccccc3C(=O)N(C)C2c2ccc(OC)cc2)CC1 (centres undefined) ?
FLuc inhib CS: -6.0; FLuc stim CS: 1.1; PPC-1+TRAIL kill: 27.2; TRAIL sens C8: 53.7*

What do the screens show for `O=C(/C=C/Nc1ccccc1C(F)(F)F)c1ccco1`?
FLuc inhib CS: 88.7*; FLuc stim CS: 0.1; TRAIL sens C8: 58.7*
